Calls of active or inactive are those of the source. No cut-off for these calls is given here.
Tests used:
Plasmodium berghei [1] = assay: Antiplasmodial activity against Plasmodium berghei ANKA infected in NMRI mouse assessed as survival days at 10 mg/kg, po QD for 4 days; format: functional; details: time 4 day
[2] = Cmax in Sprague-Dawley rat at 5 mg/kg, po administered via gavage by UPLC-MS/MS analysis; format: ADME, organism-based; design: route oral, dose 5 mg/kg; details: in vivo
Outline: (§1)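 Male Sprague Dawley rats (n=3) gavaged with a solution at 5 mg free base/kg (10 mL/kg; 0.5% w/v HPMC, 0.4% v/v Tween 80, 0.5% v/v benzyl alcohol). Blood sampled at 5, 15, 30 min and 1, 2, 4, 6, 8, 24, 30, 48 h, diluted with two volumes water, analysed by UPLC-MS/MS.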

Plasmodium falciparum [3] = assay: Antiplasmodial activity against drug resistant Plasmodium falciparum D6 by [3H]hypoxanthine incorporation assay; format: functional, organism-based
Outline: (§2)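 Strains (K1, W2, 7G8, TM90C2A, D6, V1/S resistant; NF54 sensitive) cultured by the Trager and Jensen method; EC50 determined in vitro from [3H]hypoxanthine incorporation.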

[4] = Intrinsic clearance in human liver microsomes at 0.5 uM in presence of NADPH incubated upto 30 mins by UPLC-MS/MS analysis; format: ADME, Microsome; details: 0.5 h
Outline: (§3)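 Compound at 0.5 μM incubated with female CD1 mouse, male Sprague-Dawley rat or pooled human liver microsomes (0.5 mg/mL, 50 mM potassium phosphate, pH 7.4). Reaction started with excess NADPH. Samples taken at 0-30 min, quenched in acetonitrile, analysed by UPLC-MS/MS. Verapamil used as control, single time course.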

[5] = molecular target: Voltage-gated inwardly rectifying potassium channel KCNH2 (Homo sapiens, UniProt Q12809); assay: Inhibition of human ERG by IonWorks patch-clamp electrophysiology method
Outline: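 hERG K⁺ channel inhibition measured by IonWorks patch-clamp electrophysiology. Eight-point concentration-response curves made from 3-fold serial dilutions down from the maximum final assay concentration. Each curve generated on 2 occasions.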

[6] = Blood clearance in NMRI mouse at 1 mg/kg, iv administered as bolus dose by UPLC-MS/MS analysis; format: ADME, organism-based
[7] = AUC in NMRI mouse at 3 mg/kg, po administered as gavage by UPLC-MS/MS analysis; format: ADME, organism-based; design: dose 3 mg/kg; details: in vivo
Plasmodium falciparum [8] = assay: Antiplasmodial activity against drug resistant Plasmodium falciparum K1 by [3H]hypoxanthine incorporation assay; format: functional, organism-based; outline: as §2
Plasmodium berghei [9] = assay: Antiplasmodial activity against Plasmodium berghei ANKA infected in NMRI mouse assessed as survival days at 1 mg/kg, po QD for 4 days; format: functional; details: time 4 day
[10] = Intrinsic clearance in CD1 mouse liver microsomes at 0.5 uM in presence of NADPH incubated upto 30 mins by UPLC-MS/MS analysis; format: ADME, Microsome; details: 0.5 h; outline: as §3
Plasmodium berghei [11] = assay: Antiplasmodial activity against Plasmodium berghei ANKA infected in NMRI mouse assessed as reduction in parasitemia at 1 mg/kg, po QD for 4 days; format: functional; design: scale not given: the % may be the effect or the level left; details: time 4 day
Outline: (§4)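 Female NMRI mice (n=3 per group, randomized, not blinded) infected with GFP-transfected P. berghei ANKA. Oral dosing once daily for 4 days in 10% DMSO/40% PEG400/50% water or HPMC suspension vehicle. Parasitaemia measured by flow cytometry on blood collected 96 h after infection. Mice watched for toxicity over 4 h post-dose each day.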

[12] = Oral bioavailability in NMRI mouse at 10 mg/kg administered via gavage by UPLC-MS/MS analysis; format: ADME, organism-based; details: in vivo
Outline: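 Female NMRI mice (n=3) dosed by oral gavage as a solution at 10 mg free base/kg (10 mL/kg; vehicle 5 or 10% DMSO, 40% PEG400). Blood levels measured by UPLC-MS/MS. Parameters derived from the blood concentration-time curve.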

Plasmodium falciparum [13] = assay: Antiplasmodial activity against drug resistant Plasmodium falciparum 7G8 by [3H]hypoxanthine incorporation assay; format: functional, organism-based; outline: as §2
Plasmodium berghei [14] = assay: Antiplasmodial activity against Plasmodium berghei ANKA infected in NMRI mouse assessed as survival days at 30 mg/kg, po QD for 4 days; format: functional; details: time 4 day
Plasmodium falciparum [15] = assay: Antiplasmodial activity against drug resistant Plasmodium falciparum TM90C2A by [3H]hypoxanthine incorporation assay; format: functional, organism-based; outline: as §2
MRC5 = assay: Antiproliferative activity against human MRC5 cells assessed as reduction in cell viability after 68 hrs by resazurin dye based fluorescence assay; details: MRC5, 68 h
Outline: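 MRC-5 fibroblasts plated overnight as monolayers, exposed to compound pre-diluted in MEM for 68 h. Resazurin then added (final 50 μM) for 3 h, fluorescence read at ex 528/em 590 nm. Signal converted to % inhibition against high- and no-inhibition controls. Plates accepted at Z' > 0.5.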

[16] = Tmax in NMRI mouse at 3 mg/kg, po administered as gavage by UPLC-MS/MS analysis; format: ADME, organism-based; details: in vivo
[17] = Tmax in Sprague-Dawley rat at 5 mg/kg, po administered via gavage by UPLC-MS/MS analysis; format: ADME, organism-based; details: in vivo; outline: as §1
Plasmodium berghei [18] = assay: Antiplasmodial activity against Plasmodium berghei ANKA infected in NMRI mouse assessed as cure rate at 10 mg/kg, po QD for 4 days; format: functional, organism-based; details: time 4.0 day; outline: as §4
Plasmodium berghei [19] = assay: Antiplasmodial activity against Plasmodium berghei ANKA infected in NMRI mouse assessed as reduction in parasitemia at 30 mg/kg, po QD for 4 days; format: functional; design: scale not given: the % may be the effect or the level left; details: time 4 day; outline: as §4
Plasmodium berghei [20] = assay: Antiplasmodial activity against Plasmodium berghei infected in NMRI mouse assessed as reduction in parasitemia at 3 mg/kg, po QD for 4 days; format: functional; design: scale not given: the % may be the effect or the level left; details: time 4 day; outline: as §4
[21] = Volume of distribution at steady state in NMRI mouse at 1 mg/kg, iv administered as bolus dose by UPLC-MS/MS analysis; format: ADME, organism-based; details: in vivo
Plasmodium falciparum [22] = assay: Antiplasmodial activity against drug resistant Plasmodium falciparum W2 by [3H]hypoxanthine incorporation assay; format: functional, organism-based; outline: as §2
Plasmodium berghei [23] = assay: Antiplasmodial activity against Plasmodium berghei ookinete form assessed as growth inhibition incubated for 22 hrs by GFP-based fluorescence microscopic analysis; format: functional, organism-based
[24] = Half-life in Sprague-Dawley rat at 1 mg/kg, iv administered as bolus dose by UPLC-MS/MS analysis; format: ADME, organism-based; details: in vivo, 1 mg/kg
Outline: (§5)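 Male Sprague Dawley rats (n=3/route) received an iv bolus solution at 1 mg free base/kg (5 mL/kg; 5% DMSO in saline). Blood sampled from 5 min to 30 or 48 h post-dose, mixed with two volumes water, frozen, then analysed by UPLC-MS/MS. Parameters derived from the blood concentration-time curve.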

Plasmodium berghei [25] = assay: Antiplasmodial activity against Plasmodium berghei ANKA infected in NMRI mouse assessed as reduction in parasitemia at 10 mg/kg, po QD for 4 days; format: functional; design: scale not given: the % may be the effect or the level left; details: time 4 day; outline: as §4
[26] = Clearance in Sprague-Dawley rat blood at 1 mg/kg, iv administered as bolus dose by UPLC-MS/MS analysis; format: ADME, organism-based; outline: as §5
[27] = Cmax in NMRI mouse at 3 mg/kg, po administered as gavage by UPLC-MS/MS analysis; format: ADME, organism-based; design: route oral, dose 3 mg/kg; details: in vivo
Plasmodium berghei [28] = assay: Antiplasmodial activity against Plasmodium berghei ANKA infected in NMRI mouse assessed as cure rate at 30 mg/kg, po QD for 4 days; format: functional, organism-based; details: time 4.0 day; outline: as §4
Plasmodium yoelii = assay: Antiplasmodial activity against Plasmodium yoelli liver stage forms; format: functional, organism-based
[29] = AUC in Sprague-Dawley rat at 5 mg/kg, po administered via gavage by UPLC-MS/MS analysis; format: ADME, organism-based; design: dose 5 mg/kg; details: in vivo; outline: as §1
[30] = Volume of distribution at steady state in Sprague-Dawley rat at 1 mg/kg, iv administered as bolus dose by UPLC-MS/MS analysis; format: ADME, organism-based; details: in vivo, 1 mg/kg; outline: as §5

Voltage-gated inwardly rectifying potassium channel KCNH2, sequence (Q12809 whole entry): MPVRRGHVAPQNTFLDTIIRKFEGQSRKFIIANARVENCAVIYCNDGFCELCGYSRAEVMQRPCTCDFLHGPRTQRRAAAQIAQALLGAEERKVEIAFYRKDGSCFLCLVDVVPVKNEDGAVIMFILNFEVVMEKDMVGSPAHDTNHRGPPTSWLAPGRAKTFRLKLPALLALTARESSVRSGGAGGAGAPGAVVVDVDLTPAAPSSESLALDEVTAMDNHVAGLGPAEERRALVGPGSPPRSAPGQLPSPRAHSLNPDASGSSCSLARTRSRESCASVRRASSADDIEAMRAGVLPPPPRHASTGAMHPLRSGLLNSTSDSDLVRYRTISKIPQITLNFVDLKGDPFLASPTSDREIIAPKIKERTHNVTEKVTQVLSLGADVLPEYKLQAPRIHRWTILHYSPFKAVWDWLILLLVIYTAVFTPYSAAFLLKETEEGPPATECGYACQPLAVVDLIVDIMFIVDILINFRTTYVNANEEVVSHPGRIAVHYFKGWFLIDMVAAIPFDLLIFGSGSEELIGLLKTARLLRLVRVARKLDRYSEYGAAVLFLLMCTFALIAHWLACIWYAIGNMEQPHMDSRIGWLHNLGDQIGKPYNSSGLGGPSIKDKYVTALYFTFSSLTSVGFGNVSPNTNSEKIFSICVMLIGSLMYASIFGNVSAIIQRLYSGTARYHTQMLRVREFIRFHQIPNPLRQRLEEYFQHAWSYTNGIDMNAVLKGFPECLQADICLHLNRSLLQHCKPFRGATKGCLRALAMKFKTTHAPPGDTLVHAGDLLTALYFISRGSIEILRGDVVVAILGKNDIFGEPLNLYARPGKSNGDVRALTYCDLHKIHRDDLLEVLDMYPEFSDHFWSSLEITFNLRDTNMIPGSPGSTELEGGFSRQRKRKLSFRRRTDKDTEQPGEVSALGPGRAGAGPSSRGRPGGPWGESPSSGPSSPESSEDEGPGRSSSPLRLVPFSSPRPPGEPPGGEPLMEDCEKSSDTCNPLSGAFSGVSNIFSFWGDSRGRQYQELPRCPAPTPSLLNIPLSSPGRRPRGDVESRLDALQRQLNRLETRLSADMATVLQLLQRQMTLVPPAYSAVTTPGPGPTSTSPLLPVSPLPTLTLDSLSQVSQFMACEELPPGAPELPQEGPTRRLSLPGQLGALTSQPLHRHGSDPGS

## O=C(NCCN1CCCC1)c1cc(-c2ccc(CN3CCOCC3)cc2)nc2ccc(F)cc12 [CABAMIQUINE]
Plasmodium berghei [1]
  Survival: >30 days
[2]
  Cmax: 180 ng/mL
Plasmodium falciparum [3]
  EC50: 0.4 nM
[4]
  CLH: <= 1.1 ml/min/g
[5]
  IC50: 16000 nM
[6]
  clearance: 12 mL/min/kg
[7]
  AUC: 2990 ng·h/mL
Plasmodium falciparum [8]
  EC50: 0.4 nM
Plasmodium berghei [9]
  Survival: 14 days
[10]
  CLH: < 0.5 mL/min/g
Plasmodium berghei [11]
  Activity: 99.9%
[12]
  bioavailability: 74%
Plasmodium falciparum [13]
  EC50: 0.4 nM
Plasmodium berghei [14]
  Survival: >30 days
Plasmodium falciparum [15]
  EC50: 0.4 nM
MRC5
  EC50: 24000 nM
[16]
  Tmax: 1 h
[17]
  Tmax: 4 h
Plasmodium berghei [18]
  Activity: Active
Plasmodium berghei [19]
  Activity: 99.9%
Plasmodium berghei [20]
  Activity: 99.9%
[21]
  Vdss: 15 L/kg
Plasmodium falciparum [22]
  EC50: 0.4 nM
Plasmodium berghei [23]
  EC50: 5 nM
[24]
  t1/2: 10 h
Plasmodium berghei [25]
  Activity: 99.9%
[26]
  clearance: 18 mL/min/kg
[27]
  Cmax: 90 ng/mL
Plasmodium berghei [28]
  Activity: Active
Plasmodium yoelii
  EC50: 1 nM
[29]
  AUC: 3340 ng·h/mL
[30]
  Vdss: 15 L/kg

Reference: ChEMBL document CHEMBL4680079, “Discovery of a Quinoline-4-carboxamide Derivative with a Novel Mechanism of Action, Multistage Antimalarial Activity, and Potent in Vivo Efficacy” (J Med Chem, 2016)
